Reference: ChEMBL document CHEMBL4665798, “Novel Human Urate Transporter 1 Inhibitors as Hypouricemic Drug Candidates with Favorable Druggability” (J Med Chem, 2020)

Key:
Mus musculus [1] = assay: Hypouricemic activity in Kunming mouse model of xanthine/potassium oxonate-induced acute hyperuricemia assessed as decrease in serum uric acid level at 2 mg/kg administered 3 hrs prior to xanthine/potassium oxonate and measured after 6 hrs relative to control; type: functional; set-up: scale not given: the % may be the effect or the level left; details: time 9 hrs
Method in brief: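 Male Kunming mice, hyperuricemia induced by intragastric xanthine plus subcutaneous potassium oxonate (0.2 mL each). […] Groups: normal vehicle, untreated model, active control, test. Serum uric acid measured. Decrease ratio = (model SUA − compound SUA)/(model SUA − vehicle SUA).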

[2] = target: T1, Solute carrier family 22 member 12 (Homo sapiens, UniProt Q96S37); assay: Inhibition of human URAT1 expressed in HEK293T cells assessed as reduction in [14C]uric acid uptake preincubated for 15 mins followed by [14C]uric acid addition by liquid scintillation counting method; type: cell-based
T1 sequence (Q96S37 whole entry): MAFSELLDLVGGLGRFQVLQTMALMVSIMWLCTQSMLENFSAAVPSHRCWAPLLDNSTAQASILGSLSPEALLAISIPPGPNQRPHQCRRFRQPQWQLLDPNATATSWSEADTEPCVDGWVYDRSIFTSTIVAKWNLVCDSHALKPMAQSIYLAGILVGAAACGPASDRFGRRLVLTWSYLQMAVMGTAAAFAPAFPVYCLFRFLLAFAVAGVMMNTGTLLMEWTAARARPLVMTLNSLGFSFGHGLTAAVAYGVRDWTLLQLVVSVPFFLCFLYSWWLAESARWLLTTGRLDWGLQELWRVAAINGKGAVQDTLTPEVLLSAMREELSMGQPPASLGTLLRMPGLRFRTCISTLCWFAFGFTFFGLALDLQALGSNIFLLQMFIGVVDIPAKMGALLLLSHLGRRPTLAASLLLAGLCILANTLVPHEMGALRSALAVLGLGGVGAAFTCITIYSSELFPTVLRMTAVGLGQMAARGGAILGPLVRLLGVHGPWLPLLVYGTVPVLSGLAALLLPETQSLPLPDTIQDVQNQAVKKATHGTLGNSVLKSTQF

Mus musculus [3] = assay: Potency index, ratio of lesinurad to test compound for hypouricemic activity in Kunming mouse model of xanthine/potassium oxonate-induced acute hyperuricemia assessed as decrease in serum uric acid level at 2 mg/kg administered 3 hrs prior to xanthine/potassium oxonate and measured after 6 hrs; type: functional
[4] = AUC (0 to t) in Sprague-Dawley rat at 20 mg/kg, po by LC-MS analysis; type: ADME, organism-based; set-up: dose 20 mg/kg; details: in vivo
[5] = AUC (0 to infinity) in Sprague-Dawley rat at 1 mg/kg, iv by LC-MS analysis; type: ADME, organism-based; set-up: time infinity, route intravenous, dose 1 mg/kg; details: in vivo
[6] = Sub-acute toxicity in Kunming mouse assessed as congestion in hepatic central vein at 50 mg/kg, po administered as single dose every other day for 14 days by H and E staining based assay; type: organism-based; details: in vivo, 336 h, time 14 day
[7] = Clearance in Sprague-Dawley rat at 1 mg/kg, iv by LC-MS analysis; type: ADME, organism-based; details: in vivo
[8] = Acute toxicity in Kunming mouse assessed as induction of abnormal behaviors by measuring lethargy at 500 mg/kg, ig; type: organism-based; details: in vivo, po
[9] = Sub-acute toxicity in Kunming mouse assessed as anorexia at 50 mg/kg, po administered once every second day for 14 days; type: organism-based; details: in vivo, 336 h, time 14 day
[10] = Acute toxicity in male Kunming mouse assessed as change in body weight at 500 mg/kg, ig measured for 1 week; type: organism-based; details: in vivo, po, 168 h, time 1 weeks
[11] = MRT (0 to infinity) in Sprague-Dawley rat at 20 mg/kg, po by LC-MS analysis; type: ADME, organism-based; details: in vivo
[12] = Half-life in Sprague-Dawley rat at 1 mg/kg, iv by LC-MS analysis; type: ADME, organism-based; details: in vivo
[13] = Tmax in Sprague-Dawley rat at 20 mg/kg, po by LC-MS analysis; type: ADME, organism-based; details: in vivo
[14] = Acute toxicity in Kunming mouse assessed as death at 500 mg/kg, ig measured for 1 week; type: organism-based; details: in vivo, po, 168 h, time 1 weeks
[15] = Sub-acute toxicity in Kunming mouse assessed as appearance of ruffled fur at 50 mg/kg, po administered once every second day for 14 days; type: organism-based; details: in vivo, 336 h, time 14 day
[16] = Half-life in Sprague-Dawley rat at 20 mg/kg, po by LC-MS analysis; type: ADME, organism-based; details: in vivo
[17] = Cmax in Sprague-Dawley rat at 20 mg/kg, po by LC-MS analysis; type: ADME, organism-based; set-up: route oral, dose 20 mg/kg; details: in vivo
[18] = AUC (0 to infinity) in Sprague-Dawley rat at 20 mg/kg, po by LC-MS analysis; type: ADME, organism-based; set-up: route oral, time infinity, dose 20 mg/kg; details: in vivo
[19] = Sub-acute toxicity in male Kunming mouse assessed as increase in body weight at 50 mg/kg, po administered once every second day for 14 days; type: organism-based; details: in vivo, 336 h, time 14 day
[20] = Acute toxicity in female Kunming mouse assessed as change in body weight at 500 mg/kg, ig measured for 1 week; type: organism-based; details: in vivo, po, 168 h, time 1 weeks
[21] = AUC (0 to t) in Sprague-Dawley rat at 1 mg/kg, iv by LC-MS analysis; type: ADME, organism-based; set-up: dose 1 mg/kg; details: in vivo
[22] = Sub-acute toxicity in female Kunming mouse assessed as increase in body weight at 50 mg/kg, po administered once every second day for 14 days; type: organism-based; details: in vivo, 336 h, time 14 day
Rattus norvegicus = species: Rattus norvegicus; assay: Hypouricemic activity in rat model of xanthine/potassium oxonate-induced acute hyperuricemia assessed as decrease in serum uric acid level relative to control; type: functional; set-up: scale not given: the % may be the effect or the level left
[23] = Sub-acute toxicity in Kunming mouse assessed as death at 50 mg/kg, po administered once every second day for 14 days; type: organism-based; details: in vivo, 336 h, time 14 day
[24] = Sub-acute toxicity in Kunming mouse assessed as ballooning degeneration of liver at 50 mg/kg, po administered as single dose every other day for 14 days by H and E staining based assay; type: organism-based; details: in vivo, 336 h, time 14 day
[25] = Sub-acute toxicity in Kunming mouse assessed as hepatocellular condensation of liver at 50 mg/kg, po administered as single dose every other day for 14 days by H and E staining based assay; type: organism-based; details: in vivo, 336 h, time 14 day
[26] = MRT (0 to infinity) in Sprague-Dawley rat at 1 mg/kg, iv by LC-MS analysis; type: ADME, organism-based; details: in vivo
[27] = Sub-acute toxicity in Kunming mouse assessed as lethargy at 50 mg/kg, po administered once every second day for 14 days; type: organism-based; details: in vivo, 336 h, time 14 day
[28] = Sub-acute toxicity in Kunming mouse assessed as clonic convulsion at 50 mg/kg, po administered once every second day for 14 days; type: organism-based; details: in vivo, 336 h, time 14 day
[29] = Sub-acute toxicity in Kunming mouse assessed as hydropic degeneration of hepatocytes at 50 mg/kg, po administered as single dose every other day for 14 days by H and E staining based assay; type: organism-based; details: in vivo, 336 h, time 14 day
[30] = Acute toxicity in Kunming mouse assessed as induction of abnormal behaviors by measuring clonic convulsion at 500 mg/kg, ig; type: organism-based; details: in vivo, po
[31] = Acute toxicity in Kunming mouse assessed as induction of abnormal behaviors by measuring anorexia at 500 mg/kg, ig; type: organism-based; details: in vivo, po
[32] = Oral bioavailability in Sprague-Dawley rat at 20 mg/kg by LC-MS analysis; type: ADME, organism-based; details: in vivo

**Q.** Which Activity (Mus musculus [1]) does the source give for CC(Sc1nc2cccnc2n1-c1ccc(C2CC2)c2ccccc12)C(=O)O (stereo unspecified) here?
**A.** 42.06%

**Q.** What about the IC50 [2] of the same compound?
**A.** > 30 µM

**Q.** What does the source list for CC(Sc1nc2ncccc2n1-c1ccc(C#N)c2ccccc12)C(=O)O (stereo unspecified)?
**A.** Activity (Mus musculus [1]): 95.01%; Ratio (Mus musculus [3]): 2.8

**Q.** What does the source list for CC(Sc1nc2cnccc2n1-c1ccc(C2CC2)c2ccccc12)C(=O)O (racemic)?
**A.** AUC(0-t) [4]: 58200 ng·h/mL; AUC(0-inf) [5]: 3320 ng·h/mL; Activity [6]: Non-Toxic; Activity (Mus musculus [1]): 89.62%; clearance [7]: 5.3 mL/min/kg; Activity [8]: Non-Toxic; Activity [9]: Non-Toxic; Activity [10]: Non-Toxic; MRT inf [11]: 4.6 h; half-life [12]: 2.3 h; Tmax [13]: 0.5 h; IC50 [2]: 6.14 µM; Activity [14]: Non-Toxic; Activity [15]: Non-Toxic; half-life [16]: 3.1 h; Cmax [17]: 21600 ng/mL; AUC(0-inf) [18]: 65100 ng·h/mL; Activity [19]: Non-Toxic; Activity [20]: Non-Toxic; AUC(0-t) [21]: 3110 ng·h/mL; Activity [22]: Non-Toxic; Activity (Rattus norvegicus): 81.42%; Activity [23]: Non-Toxic; Activity [24]: Non-Toxic; Activity [25]: Non-Toxic; MRT inf [26]: 2.86 h; Activity [27]: Non-Toxic; Activity [28]: Non-Toxic; Activity [29]: Non-Toxic; Activity [30]: Non-Toxic; Activity [31]: Non-Toxic; bioavailability [32]: 93.6%
